The source made the active and inactive calls. No rule for the calls is given here.
Columns and labels:
[1] = Selectivity for Trypanosoma cruzi triosephosphate isomerase over human triosephosphate isomerase
[2] = target: Triosephosphate isomerase, glycosomal (Trypanosoma cruzi) (UniProt P52270); assay: Inhibition of Trypanosoma cruzi triosephosphate isomerase at 400 uM after 2 hrs
Summary of the method: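 Recombinant E. coli-expressed enzyme, dialyzed into 100 mM triethanolamine/10 mM EDTA pH 7.4, was incubated with compound (DMSO stock) in 100 mM triethanolamine, 10 mM EDTA, pH 7.4, 10% DMSO at 36 °C for 2 h. An aliquot was then assayed for activity (glyceraldehyde 3-phosphate to dihydroxyacetone phosphate, α-glycerol phosphate dehydrogenase-coupled) with 5 ng enzyme. Irreversible inhibition was scored as loss of activity; means of two experiments.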

Trypanosoma cruzi = assay: Antiparasitic activity against Trypanosoma cruzi T2 epimastigotes assessed as growth inhibition at 25 uM after 5 days; format: functional
Summary of the method: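 Late-log epimastigotes were grown axenically at 28 °C in BHI-tryptose with 5% fetal calf serum and seeded at 2×10^6/mL in medium containing compound (DMSO stock; final DMSO ≤1%, 1% DMSO control). Growth was read as A590 at day 0 and day 5. Inhibition = {1 − [(Ap − A0p)/(Ac − A0c)]} × 100. Means of two experiments.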

Sequence of Triosephosphate isomerase, glycosomal (Trypanosoma cruzi) (P52270 whole entry): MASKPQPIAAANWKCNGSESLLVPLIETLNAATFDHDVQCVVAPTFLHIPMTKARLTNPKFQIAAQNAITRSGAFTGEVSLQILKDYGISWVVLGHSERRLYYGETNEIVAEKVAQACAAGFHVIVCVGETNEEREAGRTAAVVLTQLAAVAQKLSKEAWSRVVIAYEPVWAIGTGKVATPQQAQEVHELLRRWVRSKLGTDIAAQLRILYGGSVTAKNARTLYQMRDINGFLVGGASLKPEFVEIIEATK

| SMILES | Ratio [1] | inhibition [2] [%] | Activity (Trypanosoma cruzi) |
| --- | --- | --- | --- |
| O=C(Oc1ccccc1)N1CCOCC1 | > 4 | 26 | Active |
| O=Cc1c(-c2ccccc2)no[n+]1[O-] | > 4 | 53 | Active |
| NS(=O)(=O)NCc1ccccc1 | > 4 | 0 | Active |
| CC(=O)CN1C(=O)c2ccccc2C1=O | > 4 | 30 | Active |
| Cc1c(C=O)no[n+]1[O-] | > 4 | 27 | Active |
| CCNC(=S)N/N=C/c1ccc([N+](=O)[O-])o1 | > 4 | 3 | Active |
| NC1=NS(=O)(=O)N=C(N)C1 | > 4 | 0 | Active |
| [O-][N+]1=c2ccccc2=[N+]([O-])C12CCCC2 | > 4 | 12 | Active |
| Nc1ccc2c(c1)[n+]([O-])c1cc(Cl)ccc1[n+]2[O-] | > 4 | 64 | Active |
| CCNC(=S)N/N=C/C=C/c1ccc([N+](=O)[O-])o1 | > 4 | 21 | Active |
| N#Cc1c2ccccc2[n+]([O-])n1-c1ccc([N+](=O)[O-])cc1 | > 4 | 29 | Active |
| O=[N+]([O-])c1ccc(/N=C/c2ccccc2[N+](=O)[O-])cc1 | > 4 | 34 | Active |
| CC(=N\c1ccc(C)cc1)/C(C)=N/c1ccc(C)cc1 | > 4 | 23 | Active |

More lines, main results first:

| Ratio [1] | inhibition [2] [%] | SMILES | Activity (Trypanosoma cruzi) |
| --- | --- | --- | --- |
| > 4 | 16 | Cn1c2ccc(Cl)cc2c(-c2ccccc2)[n+]1[O-] | Active |
| > 4 | 0 | COCCNC(=O)N/N=C/C=C/c1ccc([N+](=O)[O-])o1 | Active |
| > 4 | 10 | CCOC(=O)CN(Cc1ccc(OC)cc1)c1ccc([N+](=O)[O-])cc1[N+](=O)[O-] | Active |
| > 4 | 23 | Cc1c(C(=O)Nc2ccccc2)[n+]([O-])c2cc(CNC/C=C/c3ccccc3)ccc2[n+]1[O-] | Active |
| > 4 | 69 | [O-][n+]1onc2ccc(/C=C\[S+]([O-])c3ccccc3)cc21 (stereo unspecified) | Active |
| > 4 | 17 | CCCCCCOC(=O)N/N=C/c1no[n+]([O-])c1C | Active |
| > 4 | 48 | C=C(C)CNC(=O)Oc1ccccc1 | Active |
| > 4 | 60 | CCCCCCCNC(=O)N/N=C/c1ccc([N+](=O)[O-])o1 | Active |
| > 4 | 15 | C=CCNC(=S)N/N=C/C=C/c1ccco1 | Active |
| > 4 | 12 | CCOC(=O)c1c(-c2ccccc2)[n+]([O-])c2ccc(CN3CCN(C/C=C/c4ccccc4)CC3)cc2[n+]1[O-] | Active |
| > 4 | 18 | Cc1ccc2c(c1)=[N+]([O-])C(C)[N+]=2[O-] (stereo unspecified) | Active |
| > 4 | 45 | COc1ccc(C(=O)/C=C/c2ccc3no[n+]([O-])c3c2)cc1 | Active |
| > 4 | 13 | Cc1ccc(-n2cc(C)[n+]([O-])c2)cc1 | Active |
| > 4 | 45 | O=C(N/N=C/C=C/c1ccc([N+](=O)[O-])o1)Oc1ccccc1 | Active |
| > 4 | 12 | CCCCNC(=O)c1ccc2no[n+]([O-])c2c1 | Active |
| – | 23 | [O-][n+]1onc(-c2ccccc2)c1CO | – |
| – | 7 | CC(=O)Oc1c(C)c(C)c2c(c1C)CCC(C)(C(=O)NCCO[N+](=O)[O-])O2 (stereo unspecified) | – |

From ChEMBL document CHEMBL1629474, “Massive screening yields novel and selective Trypanosoma cruzi triosephosphate isomerase dimer-interface-irreversible inhibitors with anti-trypanosomal activity” (Eur J Med Chem, 2010)
